Measured values from ChEMBL document CHEMBL3616437, “Thiazole compounds with activity against Cryptococcus gattii and Cryptococcus neoformans in vitro” (Eur J Med Chem, 2015).
Converted amounts (≈) assume the structure as drawn.

Experiments:
[1] = test system: Cryptococcus gattii species complex; experiment: Antifungal activity against Cryptococcus gattii 547/OTTI-97-PI-10 after 48 to 72 hrs by broth microdilution method; format: functional, Cryptococcus bacillisporus
Method in brief: (§1)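 CLSI M27-A3 broth microdilution in RPMI with L-glutamine, buffered to pH 7.0 with 0.165 M MOPS. Colonies grown twice on SDA, 48 h at 35°C. Inoculum set to 70% transmittance at 530 nm, then diluted to 1-5 x10^3 cells/mL. Test agents dissolved in DMSO, serially diluted, tested at 0.1 to 62.5 µM. Plates held at 35°C for 48-72 h. MIC is the lowest concentration giving an optically clear well, read visually against drug-free growth controls.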

Cryptococcus neoformans [2] = experiment: Antifungal activity against Cryptococcus neoformans ATCC 24067 after 48 to 72 hrs by broth microdilution method; format: functional
Method in brief: (§2)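 CLSI M27-A3 broth microdilution. Isolates subcultured twice on SDA, 48 h at 35°C. Saline suspension adjusted to 70% transmittance at 530 nm, then diluted to 1-5 x10^3 cells/mL in RPMI with L-glutamine, 0.165 M MOPS, pH 7.0. Compounds in DMSO, tested at […]. 35°C for 48-72 h. MIC read visually as the lowest concentration giving an optically clear well.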

Cryptococcus neoformans [3] = experiment: Antifungal activity against Cryptococcus neoformans 5396 after 48 to 72 hrs by broth microdilution method; format: functional; method in brief: as §2
[4] = Selectivity index, ratio of IC50 for African green monkey Vero cells to MIC for Cryptococcus neoformans ATCC 24067; format: toxicity, cell-based
[5] = test system: Cryptococcus gattii species complex; experiment: Antifungal activity against Cryptococcus gattii 23/10993 after 48 to 72 hrs by broth microdilution method; format: functional, Cryptococcus bacillisporus; method in brief: as §1
Cryptococcus neoformans [6] = experiment: Antifungal activity against Cryptococcus neoformans F10 after 48 to 72 hrs by broth microdilution method; format: functional; method in brief: as §2
Cryptococcus neoformans [7] = experiment: Antifungal activity against Cryptococcus neoformans ATCC 28957 after 48 to 72 hrs by broth microdilution method; format: functional; method in brief: as §2
[8] = Cytotoxicity against C57BL/6 mouse peritoneal macrophages assessed as cell viability measured after 48 hrs by MTT assay; format: cell-based; settings: C57BL/6, Peritoneal macrophage cell
Method in brief: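 Thioglycollate-elicited peritoneal macrophages from male C57BL/6 mice, 6–8 weeks old, in RPMI with 10% FBS. Seeded 1 x 10^5 cells/well, pre-incubated 24 h at 37°C. Exposed 48 h at 37°C, 5% CO2, to eight nonserial dilutions from 100 to 0.0128 µM, with 0.5% DMSO control. MTT read-out, % inhibition versus DMSO control. IC50 reported as median with 95% CI. Triplicate, two independent experiments.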

[9] = test system: Cryptococcus gattii species complex; experiment: Antifungal activity against Cryptococcus gattii L27/01 after 48 to 72 hrs by broth microdilution method; format: functional, Cryptococcus bacillisporus; method in brief: as §1
Cryptococcus neoformans [10] = experiment: Antifungal activity against Cryptococcus neoformans WP after 48 to 72 hrs by broth microdilution method; format: functional; method in brief: as §2
Cryptococcus neoformans [11] = experiment: Antifungal activity against Cryptococcus neoformans LMM820 after 48 to 72 hrs by broth microdilution method; format: functional; method in brief: as §2
Cryptococcus neoformans [12] = experiment: Antifungal activity against Cryptococcus neoformans VM-MCMMPI after 48 to 72 hrs by broth microdilution method; format: functional; method in brief: as §2
Vero = experiment: Cytotoxicity against African green monkey Vero cells assessed as cell viability measured after 48 hrs by MTT assay; format: cell-based; settings: Chlorocebus sabaeus
Method in brief: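 VERO cells in D-MEM with 5% FBS, used up to 20 passages. Seeded 1 x 10^4 cells/well, pre-incubated 24 h at 37°C. Exposed 48 h at 37°C, 5% CO2, to eight nonserial dilutions from 100 to 0.0128 µM, with 0.5% DMSO control. MTT reduction read-out, corrected for background and blank. IC50 reported as median with 95% CI. Triplicate, two independent experiments.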

[13] = test system: Cryptococcus gattii species complex; experiment: Antifungal activity against Cryptococcus gattii LMM818 after 48 to 72 hrs by broth microdilution method; format: functional, Cryptococcus bacillisporus; method in brief: as §1
[14] = Selectivity index, ratio of IC50 for C57BL/6 mouse peritoneal macrophages to MIC for Cryptococcus neoformans ATCC 24067
Method in brief: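 SI = IC50/MIC. Thioglycollate-elicited peritoneal macrophages from C57BL/6 mice are seeded at 1 x 10^5/well. They are exposed for 48 h at 37°C to eight concentrations from 100 to 0.0128 µM. Viability read by MTT versus 0.5% DMSO control, triplicate in two experiments.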

[15] = test system: Cryptococcus gattii species complex; experiment: Antifungal activity against Cryptococcus gattii 135L/03 after 48 to 72 hrs by broth microdilution method; format: functional, Cryptococcus bacillisporus; method in brief: as §1
Cryptococcus neoformans [16] = experiment: Antifungal activity against Cryptococcus neoformans 28JF after 48 to 72 hrs by broth microdilution method; format: functional; method in brief: as §2
[17] = test system: Cryptococcus gattii species complex; experiment: Ratio of compound MIC for Cryptococcus gattii L28/02 in presence of fluconazole to compound MIC for Cryptococcus gattii L28/02 in absence of fluconazole by checkerboard microtiter test; format: functional, Cryptococcus bacillisporus
Method in brief: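 Checkerboard microdilution: eight two-fold dilutions of test compound (0.11 to 15.6 µM) crossed with amphotericin B (0.025 to 3.9 µM, in DMSO) or fluconazole (0.48 to 62.5 µM, in water). Inoculum per CLSI M27-A3 in RPMI-MOPS pH 7.0, 1-5 x10^3 cells/mL. Growth 48 to 72 h. Effective MIC is the combination concentration giving complete inhibition. FICs derived from MICs in combination versus alone.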

[18] = test system: Cryptococcus gattii species complex; experiment: Antifungal activity against Cryptococcus gattii 196L/03 after 48 to 72 hrs by broth microdilution method; format: functional, Cryptococcus bacillisporus; method in brief: as §1
Cryptococcus neoformans [19] = experiment: Antifungal activity against Cryptococcus neoformans 96806 after 48 to 72 hrs by broth microdilution method; format: functional; method in brief: as §2
[20] = test system: Cryptococcus gattii species complex; experiment: Antifungal activity against Cryptococcus gattii L28/02 after 48 to 72 hrs by broth microdilution method; format: functional, Cryptococcus bacillisporus; method in brief: as §1
[21] = test system: Cryptococcus gattii species complex; experiment: Antifungal activity against Cryptococcus gattii L24/01 after 48 to 72 hrs by broth microdilution method; format: functional, Cryptococcus bacillisporus; method in brief: as §1
[22] = test system: Cryptococcus gattii species complex; experiment: Antifungal activity against Cryptococcus gattii ICB181 after 48 to 72 hrs by broth microdilution method; format: functional, Cryptococcus bacillisporus; method in brief: as §1
Cryptococcus neoformans [23] = experiment: Antifungal activity against Cryptococcus neoformans 27JF after 48 to 72 hrs by broth microdilution method; format: functional; method in brief: as §2
[24] = test system: Cryptococcus gattii species complex; experiment: Antifungal activity against Cryptococcus gattii 1913ER after 48 to 72 hrs by broth microdilution method; format: functional, Cryptococcus bacillisporus; method in brief: as §1
[25] = test system: Cryptococcus bacillisporus; experiment: Antifungal activity against Cryptococcus gattii ATCC 32608 after 48 to 72 hrs by broth microdilution method; format: functional; method in brief: as §1
Cryptococcus neoformans [26] = experiment: Antifungal activity against Cryptococcus neoformans CN31 after 48 to 72 hrs by broth microdilution method; format: functional; method in brief: as §2
Cryptococcus neoformans [27] = experiment: Antifungal activity against Cryptococcus neoformans ATCC 62066 after 48 to 72 hrs by broth microdilution method; format: functional

SMILES: C(=N\Nc1nc(-c2ccccc2)cs1)/C1CCCCC1
- MFC [1]: 7.8 µM (≈ 2.23 µg/mL)
- MIC [1]: 1.9 µM (≈ 0.542 µg/mL)
- MIC (Cryptococcus neoformans [2]): 0.9 µM (≈ 0.257 µg/mL)
- MFC (Cryptococcus neoformans [3]): 1.9 µM (≈ 0.542 µg/mL)
- MIC (Cryptococcus neoformans [3]): 1.4 µM (≈ 0.4 µg/mL)
- selectivity ratio [4]: 111
- MFC [5]: 7.8 µM (≈ 2.23 µg/mL)
- MIC [5]: 1.9 µM (≈ 0.542 µg/mL)
- MFC (Cryptococcus neoformans [6]): 3.9 µM (≈ 1.11 µg/mL)
- MIC (Cryptococcus neoformans [6]): 1.7 µM (≈ 0.485 µg/mL)
- MFC (Cryptococcus neoformans [7]): 7.8 µM (≈ 2.23 µg/mL)
- MIC (Cryptococcus neoformans [7]): 1.2 µM (≈ 0.342 µg/mL)
- IC50 [8]: > 100 µM
- MFC [9]: 1.9 µM (≈ 0.542 µg/mL)
- MIC [9]: 1 µM (≈ 0.285 µg/mL)
- MFC (Cryptococcus neoformans [10]): 3.9 µM (≈ 1.11 µg/mL)
- MIC (Cryptococcus neoformans [10]): 2.2 µM (≈ 0.628 µg/mL)
- MFC (Cryptococcus neoformans [11]): 1.9 µM (≈ 0.542 µg/mL)
- MIC (Cryptococcus neoformans [11]): 1.7 µM (≈ 0.485 µg/mL)
- MFC (Cryptococcus neoformans [12]): 3.9 µM (≈ 1.11 µg/mL)
- MIC (Cryptococcus neoformans [12]): 1.4 µM (≈ 0.4 µg/mL)
- IC50 (Vero): > 100 µM
- MFC [13]: 3.9 µM (≈ 1.11 µg/mL)
- MIC [13]: 2.2 µM (≈ 0.628 µg/mL)
- Ratio [14]: 111
- MFC [15]: 3.9 µM (≈ 1.11 µg/mL)
- MIC [15]: 1.9 µM (≈ 0.542 µg/mL)
- MFC (Cryptococcus neoformans [16]): 7.8 µM (≈ 2.23 µg/mL)
- MIC (Cryptococcus neoformans [16]): 2.7 µM (≈ 0.771 µg/mL)
- fractional inhibitory concentration index (FICI) [17]: 2.47
- MFC [18]: 3.9 µM (≈ 1.11 µg/mL)
- MIC [18]: 1.4 µM (≈ 0.4 µg/mL)
- MFC (Cryptococcus neoformans [19]): 3.9 µM (≈ 1.11 µg/mL)
- MIC (Cryptococcus neoformans [19]): 1.9 µM (≈ 0.542 µg/mL)
- MFC [20]: 7.8 µM (≈ 2.23 µg/mL)
- MIC [20]: 1.9 µM (≈ 0.542 µg/mL)
- MFC [21]: 3.9 µM (≈ 1.11 µg/mL)
- MIC [21]: 1.4 µM (≈ 0.4 µg/mL)
- MFC [22]: 3.9 µM (≈ 1.11 µg/mL)
- MIC [22]: 0.7 µM (≈ 0.2 µg/mL)
- MFC (Cryptococcus neoformans [23]): 7.8 µM (≈ 2.23 µg/mL)
- MIC (Cryptococcus neoformans [23]): 2.4 µM (≈ 0.685 µg/mL)
- MFC [24]: 7.8 µM (≈ 2.23 µg/mL)
- MIC [24]: 1.4 µM (≈ 0.4 µg/mL)
- MFC [25]: 1.9 µM (≈ 0.542 µg/mL)
- MIC [25]: 1.4 µM (≈ 0.4 µg/mL)
- MFC (Cryptococcus neoformans [26]): 1.9 µM (≈ 0.542 µg/mL)
- MIC (Cryptococcus neoformans [26]): 1.4 µM (≈ 0.4 µg/mL)
- MFC (Cryptococcus neoformans [27]): 7.8 µM (≈ 2.23 µg/mL)
- MIC (Cryptococcus neoformans [27]): 1.2 µM (≈ 0.342 µg/mL)
